The list is not random: actives were taken first. Their share in the collection is about 2.1%.
RTF Ca sens inh – cardiac RTF calcium desensitization | hit rate 0.12% among 340,000 | P19429+P45379 | IANBD-labeled cardiac RTF, Ca2+ fluorescence | inhibition, % at 7.15 µM | AID 493244;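 active = inhibition above the mean inhibition of all tested compounds plus 3 SD, cut at about 17% in these data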;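 note: assay run at fixed EC70 calcium of 1.6 mM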
Efflux pump mplx – blocks antifungal efflux pumps in multiplex yeast assay | S. cerevisiae Candida pump triplex, Nile Red efflux | inhibition, % at 10 µM | hit rate 0.44% among 330,000;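 active = plate passing quality check with inhibition over a set limit, or well fluorescence over plate mean plus 4 SD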;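 note: Nile Red retained in pooled yeast measured as flow cytometry median fluorescence; higher means more Nile Red kept so more efflux inhibition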
SUMO Mot1 rescue – blocks SUMOylation pathway, rescuing yeast Mot1-301 growth; hit rate 1% among 320,000; AID 2716; growth rescue, % at 18.8 µM; S. cerevisiae Mot1-301 growth rescue, ATP luminescence, 38.5C; percent above DMSO median, 100 means doubled;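 active = every valid replicate shows activation above 250% relative to neutral control wells; inactive = the rest, any valid replicate at or below 250%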
UCH37 DUB inh – blocks the human deubiquitinase UCH37; AID 588478; purified proteasome/UCH37, Ub-AMC cleavage fluorescence; inhibition, % (test concentration not listed); hit rate 0.33% among 330,000; Q9Y5K5;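 active = mean inhibition over replicate wells above about 20%, limit read from the data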
Target sequence (Q9Y5K5 whole entry, looked up): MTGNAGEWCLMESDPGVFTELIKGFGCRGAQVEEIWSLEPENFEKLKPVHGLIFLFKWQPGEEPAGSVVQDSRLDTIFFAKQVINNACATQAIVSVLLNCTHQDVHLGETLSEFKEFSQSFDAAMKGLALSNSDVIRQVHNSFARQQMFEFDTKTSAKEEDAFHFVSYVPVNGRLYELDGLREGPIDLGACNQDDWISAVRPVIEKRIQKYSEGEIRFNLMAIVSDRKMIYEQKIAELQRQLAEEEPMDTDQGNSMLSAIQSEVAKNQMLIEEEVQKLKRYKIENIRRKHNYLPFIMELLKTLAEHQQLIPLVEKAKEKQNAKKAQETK
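Material: Human UCH37 enzyme supplied as purified proteasome complex | Schedule: 30 min preincubation with enzyme, 25 min cleavage at room temperature | Detection: AMC fluorescence 355/460 nm | Measure: % inhibition of Ub-AMC cleavage fluorescence | Controls: Wells without proteasome as full block, compound-free enzyme plus substrate as uninhibited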
ARNT-TACC3 inh – disruptors of human ARNT/TACC3 interaction; Q9Y6A5; AlphaScreen His-ARNT PAS-B/GST-TACC3 binding, luminescence; TACC3 fragment carries E629A point mutation; inhibition, % at 9.99 µM; hit rate 0.66% among 390,000; AID 623870;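 active = mean inhibition of replicates at least 50% and at least half of replicates each reaching 50%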
cardiac RTF act – increases calcium sensitivity of human cardiac regulated thin filaments; P19429+P45379; IANBD-labeled TnC RTF fluorescence at EC20 calcium; 0% EC20 calcium, 100% full calcium; activation, % at 7.2 µM; hit rate 0.24% among 340,000;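 active = activation above the mean over all tested compounds plus 3 SD, cut at about 30% in these data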;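 note: rise in fluorescence read as greater calcium sensitivity of cardiac thin filaments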
Yeast Mot1 SUMO – SUMO pathway inhibitors in yeast Mot1-301 growth; growth activity, percent, % at 42 µM; 2,300 tested, under 10 active; S. cerevisiae Mot1-301 galactose growth, ATP luminescence, 24 h; -100 = growth of slx-deleted rescue strain; shares compounds with SUMO Mot1 rescue; AID 493004;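 active = Signal drops as the depositor expects, and the fitted half-maximal dose is no more than ten times the top valid tested dose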;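 note: more negative values mean stronger growth rescue toward the control strain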
Hits are given with their value; n = inactive; x = no result given; + = active, no number.

SMILES	RTF Ca sens inh	Efflux pump mplx	SUMO Mot1 rescue	UCH37 DUB inh	ARNT-TACC3 inh	cardiac RTF act	Yeast Mot1 SUMO
Cc1cc2c3c(c1)C1(SCC(=O)N1c1ccc(F)cc1)C(=O)N3C(C)(C)CC2C (stereo not drawn)	n	n	423.4	n	n	n	n
CC1(OC(=O)C2CCCC2)C(=O)C=C2C=C3CCCN3C=C2C1=O (stereo not drawn)	x	n	n	x	x	x	x
CC(=O)c1ccc(N2CCN(CC(=O)Nc3cc(C)on3)CC2)cc1	n	n	483	n	n	n	n
COc1cc(NC(=O)c2ccccc2F)c(OC)cc1NC(=O)CN1CCCCC1	n	n	552	n	x	n	n
C(=NNc1nc(-c2ccccc2)cs1)c1cccnc1	x	x	x	n	x	x	x
O=C1N=C(N2CCOCC2)S/C1=C\c1cccnc1	n	n	753	n	n	n	n
CC(C(=O)Nc1ccccc1-c1ccccc1)N1CCN(Cc2ccccc2)CC1 (stereo not drawn)	n	n	527.8	n	n	n	n
CC(NC(=O)c1cccs1)c1ccc(Br)cc1 (stereo not drawn)	n	n	800	n	n	n	n
O=c1[nH]c(C2CCN(S(=O)(=O)c3ccc4c(c3)OCCO4)CC2)nc2c1nnn2Cc1c(F)cccc1Cl	n	n	n	n	n	n	x
Cc1ccc(-n2nnc3c(=O)n(Cc4cc(C)ccc4C)cnc32)cc1	n	n	n	n	n	n	x
CCOC(=O)C1=C(CCc2ccccc2)NC(=O)NC1c1cccc([N+](=O)[O-])c1 (stereo not drawn)	n	n	n	n	n	n	x
COc1ccc(N=C2SC(C(=O)O)CC(=O)N2Cc2ccc(OC)c(OC)c2)cc1 (stereo not drawn)	n	n	529	n	n	n	n
Cc1cc(C)cc(NC(=S)NCc2ccc3[nH]c4c(c3c2)CCCC4)c1	n	n	n	n	n	n	x
Oc1ccc(Cl)cc1C=Nc1nc2ccccc2[nH]1	x	x	x	n	x	x	x
CC1CN(C(=O)c2cc([N+](=O)[O-])cc([N+](=O)[O-])c2)CC(C)O1 (stereo not drawn)	n	n	+	n	n	n	n
Cc1ccc(C(=O)NCCCN2CCOCC2)cc1	n	n	410	x	n	n	n
CSc1ccc(CN(C)CC(=O)Nc2ccc(NC(C)=O)cc2)cc1	n	n	n	n	x	n	x
CCc1nn(C)c(-c2n[nH]c(=S)n2N)c1Cl	n	n	n	n	n	n	x
CC(C)COc1ccc(C(=O)Nc2ccc([N+](=O)[O-])cc2)cc1	n	n	691	n	n	n	n
CC(C)C(=O)NCCSc1c[nH]c2ccccc12	n	n	598.0	n	n	n	n
CC(=O)Nc1cc2nn(-c3ccccc3)nc2cc1Cl	n	n	553.1	n	x	n	n
Cn1c(-c2ccc3c(c2)OCO3)cnc1NC(=O)CCC(=O)NCCc1ccccc1	n	n	676	n	n	n	n
COc1cccc(C=Nn2cnnc2)c1OCc1ccccc1	x	x	x	n	x	x	x
CC(=NNC(=O)c1ccc(NS(=O)(=O)c2cccs2)cc1)c1ccc2c(c1)OCO2	x	x	x	n	x	x	x
CCN(CC)C(=O)C(=O)NN=Cc1ccc(Br)cc1	x	x	x	n	x	x	x
SMILES	RTF Ca sens inh	Efflux pump mplx	SUMO Mot1 rescue	UCH37 DUB inh	ARNT-TACC3 inh	cardiac RTF act	Yeast Mot1 SUMO
C=CCOC(=O)C(C#N)c1nc2ccccc2nc1N1CCN(Cc2ccccc2)CC1 (stereo not drawn)	n	n	501	x	n	n	n
O=C(c1ccco1)N1CCN(S(=O)(=O)N2CCOCC2)CC1	n	n	n	n	n	n	x
COc1cc(SC)ccc1C(=O)Nc1cc(C)c(OCC(=O)N2CCOCC2)c(C)c1	n	n	562.0	n	n	n	n
CCOC(=O)C1=C(CS(=O)(=O)c2ccccc2)NC(=O)NC1c1cccc(OC)c1 (stereo not drawn)	n	n	n	n	x	n	x
COCCNC(=O)C(=O)N/N=C(\C)CC(=O)Nc1cccc(C(F)(F)F)c1	n	n	445	x	n	n	n
Cc1cc(NN=C2CC(C)CC(C)(C)C2)nc2ccccc12 (stereo not drawn)	x	x	x	n	x	x	x
CC(=O)N1CCc2cc(S(=O)(=O)NCCCN3CCCCC3)ccc21	n	n	n	n	n	n	x
COc1ccc(CC(=O)NCCN2CCOCC2)cc1	n	n	395	n	n	n	n
O=C(Cn1nc(C(F)(F)F)c2c1CCCC2)N1CCOCC1	n	n	772.3	n	n	n	n
CC(OC(=O)CN1C(=O)c2ccccc2C1=O)C(=O)NC1(C#N)CCCCC1 (stereo not drawn)	n	n	n	n	n	n	x
CCc1nn(C)c(N)c1C	n	n	392	n	n	n	n
Cc1ccc2c(nc3sc(=Cc4cccs4)c(=O)n32)c1C	x	x	x	n	x	x	x
CCN1CCN(CC(=O)Nc2ccc(C)cc2C)C(=O)C1=O	n	n	n	n	n	n	x
CCN(CC(=O)NCc1ccc(Cl)cc1)C(=O)/C=C/c1ccc(C#N)cc1	n	n	821.2	n	n	n	n
O=C(COC(=O)c1ccc([N+](=O)[O-])s1)NC(c1ccccc1)c1ccccc1	n	n	n	n	n	n	x
CCCCCCCCCCOC(=O)Cn1c(COc2ccccc2OC)[n+](C)c2ccccc21	n	n	835.5	x	n	n	n
CN(c1ccccc1)c1ccc(/C=C/[N+](=O)[O-])cc1	n	n	804	x	n	n	n
CCCCN1C(=O)/C(=C2/Sc3ccccc3N2C)SC1=Nc1ncn[nH]1	x	x	x	n	x	x	x
O=c1oc2ccc3ccccc3c2cc1-c1nnc(-c2cccs2)o1	n	n	x	x	n	n	x
CCNC(=S)NN=C(C)c1cccc(OC)c1	x	x	x	n	x	x	x
O=C(NNC(=O)c1ccc2ccccc2c1)c1cccc(Br)c1	n	x	x	n	n	n	x
O=S(=O)(Nc1ccc(N2CCOCC2)cc1)c1cccs1	n	n	579.3	x	x	n	n
O=C(O)C1CCCCC1C(=O)Nc1ccc(S(=O)(=O)N2CCCC2)cc1 (stereo not drawn)	n	n	447	n	x	n	n
O=C(CCNC(=O)c1ccccc1Cl)Nc1ccncc1	n	n	n	n	n	n	x
Cc1nc(N/N=C\c2ccc3c(c2)OCO3)sc1C	n	n	497.5	x	n	n	n
SMILES	RTF Ca sens inh	Efflux pump mplx	SUMO Mot1 rescue	UCH37 DUB inh	ARNT-TACC3 inh	cardiac RTF act	Yeast Mot1 SUMO
Cc1c(C(=O)NC(C)c2ccc(-n3ccnc3)cc2)cccc1[N+](=O)[O-] (stereo not drawn)	n	n	407	n	n	n	n
Nc1nonc1-n1nnc(C(=O)NN=Cc2cccs2)c1CSc1ccccc1	x	x	x	n	x	x	x
O=c1cc(-c2ccc(O)cc2)oc2c1ccc1ccccc12	n	n	n	n	x	n	x
COc1ccc(C(=O)NN=C(C)CC(=O)Nc2ccc3ccccc3c2)c(OC)c1	x	x	x	n	x	x	x
O=C1CN(C(=O)COC(=O)COc2ccc3c(c2)CCC3)c2ccccc2N1	n	n	586	n	n	n	n
CC1(C(=O)Nc2cccc(-n3cnnn3)c2)Cc2ccccc2C(=O)O1 (stereo not drawn)	n	n	408.0	x	n	n	n
